Test results published in ChEMBL document CHEMBL1144620, “Synthesis and biodistribution of new radiolabeled high-affinity choline transporter inhibitors [11C]hemicholinium-3 and [18F]hemicholinium-3” (Bioorg Med Chem Lett, 2007).

Columns and labels:
[1] = Biodistribution in L-Atrium of 9L-glioma bearing rat at 1 to 3 mCi, iv after 5 mins; format: ADME, organism-based; conditions: in vivo
In short: (§1)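 9L-glioma rats (200–300 g) given 1–3 mCi of [¹¹C]- or [¹⁸F]-labelled tracer iv by tail vein while consciously restrained. At 5 or 20 min they were decapitated under halothane anaesthesia. Tissues were excised and weighed, and decay-corrected radioactivity was counted by gamma counter. Values are %ID/g, averaged over three rats per time point.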

[2] = Biodistribution in urine of 9L-glioma bearing rat at 1 to 3 mCi, iv after 5 mins; format: ADME, organism-based; conditions: in vivo
In short: (§2)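 In 9L-glioma rats injected iv (tail vein, conscious restraint) with 1–3 mCi of radiotracer, urine was drawn by syringe from the bladder at 5 or 20 min. Animals were killed by decapitation under halothane. Decay-corrected radioactivity was gamma-counted and expressed as percent of injected dose (%ID), averaged over three rats.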

Kidney [3] = assay: Biodistribution in kidney of 9L-glioma bearing rat at 1 to 3 mCi, iv after 5 mins; format: ADME, organism-based; conditions: in vivo; in short: as §1
Liver [4] = assay: Biodistribution in liver of 9L-glioma bearing rat at 1 to 3 mCi, iv after 5 mins; format: ADME, organism-based; conditions: in vivo; in short: as §1
Lung [5] = assay: Biodistribution in lung of 9L-glioma bearing rat at 1 to 3 mCi, iv after 5 mins; format: ADME, organism-based; conditions: in vivo; in short: as §1
Brain [6] = assay: Biodistribution in brain of 9L-glioma bearing rat at 1 to 3 mCi, iv after 5 mins; format: ADME, organism-based; conditions: in vivo; in short: as §1
Blood [7] = assay: Biodistribution in blood of 9L-glioma bearing rat at 1 to 3 mCi, iv after 5 mins; format: ADME, organism-based; conditions: in vivo; in short: as §1
Plasma [8] = assay: Biodistribution in plasma of 9L-glioma bearing rat at 1 to 3 mCi, iv after 5 mins; format: ADME, organism-based; conditions: in vivo; in short: as §1
[9] = Biodistribution in R-Atrium of 9L-glioma bearing rat at 1 to 3 mCi, iv after 5 mins; format: ADME, organism-based, Right cardiac atrium; conditions: in vivo; in short: as §1
Septum [10] = assay: Biodistribution in septum of 9L-glioma bearing rat at 1 to 3mCi, iv after 5 mins; format: ADME, organism-based; conditions: in vivo; in short: as §1
[11] = Biodistribution in L-ventricle of 9L-glioma bearing rat at 1 to 3mCi, iv after 5 mins; format: ADME, organism-based, Heart left ventricle; conditions: in vivo; in short: as §1
[12] = Biodistribution in R-ventricle of 9L-glioma bearing rat at 1 to 3 mCi, iv after 5 mins; format: ADME, organism-based, Heart right ventricle; conditions: in vivo; in short: as §1
[13] = Biodistribution in A-V-node of 9L-glioma bearing rat at 1 to 3 mCi, iv after 5 mins; format: ADME, organism-based; conditions: in vivo; in short: as §1
Solar plexus [14] = assay: Biodistribution in solar plexus of 9L-glioma bearing rat at 1 to 3 mCi, iv after 5 mins; format: ADME, organism-based; conditions: in vivo; in short: as §1
[15] = Biodistribution in skeletal muscle of 9L-glioma bearing rat at 1 to 3 mCi, iv after 5 mins; format: ADME, organism-based, Muscle tissue; conditions: in vivo; in short: as §1
9L [16] = assay: Biodistribution in tumor of 9L-glioma bearing rat at 1 to 3 mCi, iv after 5 mins; format: ADME, organism-based; conditions: in vivo; in short: as §1
[17] = Ratio of biodistribution in tumor to blood in 9L-glioma bearing rat at 1 to 3 mCi, iv after 5 mins; format: ADME, organism-based; conditions: tumor and blood (tumor-to-blood ratio)
[18] = Ratio of biodistribution in tumor to muscle of 9L-glioma bearing rat at 1 to 3 mCi, iv after 5 mins; format: ADME, organism-based; conditions: in vivo
Blood [19] = assay: Biodistribution in blood of 9L-glioma bearing rat at 1 to 3 mCi, iv after 20 mins; format: ADME, organism-based; conditions: in vivo; in short: as §1
Plasma [20] = assay: Biodistribution in plasma of 9L-glioma bearing rat at 1 to 3 mCi, iv after 20 mins; format: ADME, organism-based; conditions: in vivo; in short: as §1
Brain [21] = assay: Biodistribution in brain of 9L-glioma bearing rat at 1 to 3 mCi, iv after 20 mins; format: ADME, organism-based; conditions: in vivo; in short: as §1
Lung [22] = assay: Biodistribution in lung of 9L-glioma bearing rat at 1 to 3 mCi, iv after 20 mins; format: ADME, organism-based; conditions: in vivo; in short: as §1
[23] = Biodistribution in L-Atrium of 9L-glioma bearing rat at 1 to 3 mCi, iv after 20 mins; format: ADME, organism-based, Left cardiac atrium; conditions: in vivo; in short: as §1
Liver [24] = assay: Biodistribution in liver of 9L-glioma bearing rat at 1 to 3 mCi, iv after 20 mins; format: ADME, organism-based; conditions: in vivo; in short: as §1
Kidney [25] = assay: Biodistribution in kidney of 9L-glioma bearing rat at 1 to 3 mCi, iv after 20 mins; format: ADME, organism-based; conditions: in vivo; in short: as §1
[26] = Biodistribution in urine of 9L-glioma bearing rat at 1 to 3 mCi, iv after 20 mins; format: ADME, organism-based; conditions: in vivo; in short: as §2
[27] = Biodistribution in R-Atrium of 9L-glioma bearing rat at 1 to 3 mCi, iv after 20 mins; format: ADME, organism-based, Right cardiac atrium; conditions: in vivo; in short: as §1
Septum [28] = assay: Biodistribution in septum of 9L-glioma bearing rat at 1 to 3 mCi, iv after 20 mins; format: ADME, organism-based; conditions: in vivo; in short: as §1
[29] = Biodistribution in L-ventricle of 9L-glioma bearing rat at 1 to 3 mCi, iv after 20 mins; format: ADME, organism-based, Heart left ventricle; conditions: in vivo; in short: as §1
[30] = Biodistribution in R-ventricle of 9L-glioma bearing rat at 1 to 3 mCi, iv after 20 mins; format: ADME, organism-based, Heart right ventricle; conditions: in vivo; in short: as §1
[31] = Biodistribution in A-V-node of 9L-glioma bearing rat at 1 to 3 mCi, iv after 20 mins; format: ADME, organism-based; conditions: in vivo; in short: as §1
Solar plexus [32] = assay: Biodistribution in solar plexus of 9L-glioma bearing rat at 1 to 3 mCi, iv after 20 mins; format: ADME, organism-based; conditions: in vivo; in short: as §1
[33] = Biodistribution in skeletal Muscle of 9L-glioma bearing rat at 1 to 3 mCi, iv after 20 mins; format: ADME, organism-based, Muscle tissue; conditions: in vivo; in short: as §1
9L [34] = assay: Biodistribution in tumor of 9L-glioma bearing rat at 1 to 3 mCi, iv after 20 mins; format: ADME, organism-based; conditions: in vivo; in short: as §1
[35] = Ratio of biodistribution in tumor to blood of 9L-glioma bearing rat at 1 to 3 mCi, iv after 20 mins; format: ADME, organism-based; conditions: tumour
[36] = Ratio of biodistribution in tumor to muscle of 9L-glioma bearing rat at 1 to 3 mCi, iv after 20 mins; format: ADME, organism-based; conditions: in vivo

Question: Which Drug uptake [1] does the source give for `C[N+]1(C)CCOC(O)(c2ccc(-c3ccc(C4(O)C[N+](C)([11CH3])CCO4)cc3)cc2)C1.O=S(=O)([O-])C(F)(F)F.[I-]` (stereo unspecified) here?
Answer: The Drug uptake was 1.026 % ID/g.

Question: And the Drug uptake [2]?
Answer: The Drug uptake was 6.38 % dose.

Question: What about the Drug uptake (Kidney [3]) of the same compound?
Answer: The Drug uptake was 7.64 % ID/g.

Question: And the Drug uptake (Liver [4])?
Answer: The Drug uptake was 0.848 % ID/g.

Question: And the Drug uptake (Lung [5])?
Answer: Its Drug uptake is 1.081 % ID/g.

Question: What about the Drug uptake (Brain [6]) of the same compound?
Answer: Its Drug uptake is 0.06 % ID/g.

Question: What about the Drug uptake (Blood [7]) of the same compound?
Answer: Its Drug uptake is 1.383 % ID/g.

Question: And the Drug uptake (Plasma [8])?
Answer: Its Drug uptake is 3.648 % ID/g.

Question: What about the Drug uptake [9] of the same compound?
Answer: The Drug uptake was 0.963 % ID/g.

Question: And the Drug uptake (Septum [10])?
Answer: Its Drug uptake is 0.381 % ID/g.

Question: And the Drug uptake [11]?
Answer: The Drug uptake was 0.415 % ID/g.

Question: And the Drug uptake [12]?
Answer: Its Drug uptake is 0.401 % ID/g.

Question: And the Drug uptake [13]?
Answer: The Drug uptake was 1.074 % ID/g.

Question: And the Drug uptake (Solar plexus [14])?
Answer: Its Drug uptake is 0.522 % ID/g.

Question: What about the Drug uptake [15] of the same compound?
Answer: Its Drug uptake is 0.207 % ID/g.

Question: And the Drug uptake (9L [16])?
Answer: The Drug uptake was 0.649 % ID/g.

Question: And the Kp at 5 min [17]?
Answer: Its Kp at 5 min is 0.466.

Question: And the Ratio [18]?
Answer: Its Ratio is 3.199.

Question: And the Drug uptake (Blood [19])?
Answer: The Drug uptake was 0.749 % ID/g.

Question: What about the Drug uptake (Plasma [20]) of the same compound?
Answer: Its Drug uptake is 1.453 % ID/g.

Question: What about the Drug uptake (Brain [21]) of the same compound?
Answer: Its Drug uptake is 0.035 % ID/g.

Question: What about the Drug uptake (Lung [22]) of the same compound?
Answer: The Drug uptake was 0.59 % ID/g.

Question: And the Drug uptake [23]?
Answer: The Drug uptake was 0.457 % ID/g.

Question: What about the Drug uptake (Liver [24]) of the same compound?
Answer: Its Drug uptake is 1.239 % ID/g.

Question: What about the Drug uptake (Kidney [25]) of the same compound?
Answer: The Drug uptake was 3.656 % ID/g.

Question: And the Drug uptake [26]?
Answer: The Drug uptake was 25 % dose.

Question: What about the Drug uptake [27] of the same compound?
Answer: The Drug uptake was 0.398 % ID/g.

Question: What about the Drug uptake (Septum [28]) of the same compound?
Answer: Its Drug uptake is 0.223 % ID/g.

Question: What about the Drug uptake [29] of the same compound?
Answer: Its Drug uptake is 0.244 % ID/g.

Question: And the Drug uptake [30]?
Answer: The Drug uptake was 0.234 % ID/g.

Question: And the Drug uptake [31]?
Answer: The Drug uptake was 0.478 % ID/g.

Question: And the Drug uptake (Solar plexus [32])?
Answer: Its Drug uptake is 2.057 % ID/g.

Question: And the Drug uptake [33]?
Answer: Its Drug uptake is 0.159 % ID/g.

Question: What about the Drug uptake (9L [34]) of the same compound?
Answer: The Drug uptake was 0.457 % ID/g.

Question: What about the Ratio [35] of the same compound?
Answer: The Ratio was 0.622.

Question: And the Ratio [36]?
Answer: The Ratio was 3.094.
